Active and inactive are the calls of the source. The calls are words filed in the database; no cut-off is given here.

The record followed here is ChEMBL document CHEMBL3352666, “Human Toll-like receptor 8-selective agonistic activities in 1-alkyl-1H-benzimidazol-2-amines” (J Med Chem, 2014).

Holding throughout (type): cell-based
Experiment [1] has as its target T1, Toll-like receptor 8 (Homo sapiens, UniProt Q9NR97).
T1 sequence (Q9NR97 whole entry): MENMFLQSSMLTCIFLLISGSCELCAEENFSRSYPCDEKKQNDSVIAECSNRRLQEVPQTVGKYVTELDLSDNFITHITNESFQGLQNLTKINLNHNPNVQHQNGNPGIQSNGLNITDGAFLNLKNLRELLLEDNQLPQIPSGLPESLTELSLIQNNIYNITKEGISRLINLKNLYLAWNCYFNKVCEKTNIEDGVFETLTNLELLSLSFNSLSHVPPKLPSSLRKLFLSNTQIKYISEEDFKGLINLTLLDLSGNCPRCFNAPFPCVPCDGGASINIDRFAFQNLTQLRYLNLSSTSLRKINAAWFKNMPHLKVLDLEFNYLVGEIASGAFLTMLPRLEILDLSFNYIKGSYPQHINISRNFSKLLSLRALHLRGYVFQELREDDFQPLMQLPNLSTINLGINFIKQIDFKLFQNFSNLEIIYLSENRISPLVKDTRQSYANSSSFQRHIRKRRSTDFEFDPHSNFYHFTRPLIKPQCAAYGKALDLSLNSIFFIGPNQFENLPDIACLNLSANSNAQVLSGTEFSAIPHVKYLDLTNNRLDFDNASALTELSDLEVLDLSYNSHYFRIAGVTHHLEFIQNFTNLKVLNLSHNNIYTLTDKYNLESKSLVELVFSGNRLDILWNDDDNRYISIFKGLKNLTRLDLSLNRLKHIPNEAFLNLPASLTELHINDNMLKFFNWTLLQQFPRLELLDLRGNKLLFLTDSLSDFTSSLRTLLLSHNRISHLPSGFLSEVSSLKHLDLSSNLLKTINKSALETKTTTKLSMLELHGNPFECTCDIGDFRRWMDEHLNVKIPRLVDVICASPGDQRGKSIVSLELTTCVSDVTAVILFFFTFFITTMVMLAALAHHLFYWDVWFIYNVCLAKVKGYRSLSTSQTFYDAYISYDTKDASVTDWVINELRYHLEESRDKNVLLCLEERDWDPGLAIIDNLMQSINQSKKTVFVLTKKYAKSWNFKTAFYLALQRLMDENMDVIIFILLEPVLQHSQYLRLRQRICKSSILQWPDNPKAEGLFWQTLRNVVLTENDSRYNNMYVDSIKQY
Kind of experiment: Agonist activity at human TLR8 stably expressed in HEK293 cells co-expressing secreted alkaline phosphatase assessed as NF-kappaB induction by liquid handler-assisted reporter gene assay. The gist of the method: (§1)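 HEK293 reporter cells stably co-transfected with the respective human TLR or NOD receptor plus NF-κB/AP-1-driven secreted alkaline phosphatase, kept in selection medium. About 10^5 cells/ml were incubated with graded concentrations of test compound in 384-well format. Supernatant sAP was read colorimetrically at 620 nm with an alkaline phosphatase-specific chromogen in detection medium.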
In general terms: Reporter assays use an easily measured gene product as a stand-in for the process of interest.

Experiment [2] concerns the target Toll-like receptor 2 (Homo sapiens) (UniProt O60603). The experiment can be described thus: Agonist activity at human TLR2 stably expressed in HEK293 cells co-expressing secreted alkaline phosphatase assessed as NF-kappaB induction by liquid handler-assisted reporter gene assay. The procedure, abridged: as §1
In experiment [3] the target is Toll-like receptor 3 (Homo sapiens) (UniProt O15455). Kind of experiment: Agonist activity at human TLR3 stably expressed in HEK293 cells co-expressing secreted alkaline phosphatase assessed as NF-kappaB induction by liquid handler-assisted reporter gene assay. The procedure, abridged:
as §1

Experiment [4] addresses Toll-like receptor 4 (Homo sapiens) (UniProt O00206). Kind of experiment: Agonist activity at human TLR4 stably expressed in HEK293 cells co-expressing secreted alkaline phosphatase assessed as NF-kappaB induction by liquid handler-assisted reporter gene assay. The gist of the method: as §1
Experiment [5] has as its target Toll-like receptor 5 (Homo sapiens) (UniProt O60602). The experiment can be described thus: Agonist activity at human TLR5 stably expressed in HEK293 cells co-expressing secreted alkaline phosphatase assessed as NF-kappaB induction by liquid handler-assisted reporter gene assay. The gist of the method:
as §1

The target of experiment [6] is T2, Toll-like receptor 9 (Homo sapiens) (UniProt Q9NR96).
T2 sequence (whole entry): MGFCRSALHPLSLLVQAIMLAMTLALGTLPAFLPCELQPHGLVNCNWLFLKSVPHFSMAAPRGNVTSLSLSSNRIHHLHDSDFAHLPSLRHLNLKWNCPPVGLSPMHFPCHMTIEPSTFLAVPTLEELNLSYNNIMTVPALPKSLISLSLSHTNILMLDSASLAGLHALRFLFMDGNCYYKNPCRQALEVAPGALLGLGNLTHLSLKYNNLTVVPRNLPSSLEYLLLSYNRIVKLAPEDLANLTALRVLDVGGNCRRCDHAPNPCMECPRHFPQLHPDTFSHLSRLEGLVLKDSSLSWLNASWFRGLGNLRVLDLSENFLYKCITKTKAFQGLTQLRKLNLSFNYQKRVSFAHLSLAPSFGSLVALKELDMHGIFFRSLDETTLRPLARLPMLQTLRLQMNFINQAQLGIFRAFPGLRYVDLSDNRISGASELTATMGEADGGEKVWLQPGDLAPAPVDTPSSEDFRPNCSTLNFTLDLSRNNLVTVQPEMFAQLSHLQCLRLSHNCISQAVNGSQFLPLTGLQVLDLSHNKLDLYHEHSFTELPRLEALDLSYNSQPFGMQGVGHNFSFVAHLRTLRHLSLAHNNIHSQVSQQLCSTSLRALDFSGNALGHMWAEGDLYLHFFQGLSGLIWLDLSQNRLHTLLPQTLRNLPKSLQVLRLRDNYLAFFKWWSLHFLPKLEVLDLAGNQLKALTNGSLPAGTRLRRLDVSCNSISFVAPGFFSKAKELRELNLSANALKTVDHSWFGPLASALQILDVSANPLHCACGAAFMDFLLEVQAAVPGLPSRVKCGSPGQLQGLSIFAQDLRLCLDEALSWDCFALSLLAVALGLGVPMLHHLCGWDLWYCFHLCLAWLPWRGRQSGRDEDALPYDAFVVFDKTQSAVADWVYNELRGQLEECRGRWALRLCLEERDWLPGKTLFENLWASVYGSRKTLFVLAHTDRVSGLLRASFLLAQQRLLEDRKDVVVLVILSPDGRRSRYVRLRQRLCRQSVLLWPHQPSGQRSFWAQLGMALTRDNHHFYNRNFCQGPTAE
Kind of experiment: Agonist activity at human TLR9 stably expressed in HEK293 cells co-expressing secreted alkaline phosphatase assessed as NF-kappaB induction by liquid handler-assisted reporter gene assay. The gist of the method: as §1

The target of experiment [7] is Nucleotide-binding oligomerization domain-containing protein 2 (Homo sapiens, UniProt Q9HC29). Kind of experiment: Agonist activity at human NOD2 stably expressed in HEK293 cells co-expressing secreted alkaline phosphatase assessed as NF-kappaB induction by liquid handler-assisted reporter gene assay. The gist of the method:
as §1

Nucleotide-binding oligomerization domain-containing protein 2, sequence (Q9HC29 whole entry, the tested form may be a part): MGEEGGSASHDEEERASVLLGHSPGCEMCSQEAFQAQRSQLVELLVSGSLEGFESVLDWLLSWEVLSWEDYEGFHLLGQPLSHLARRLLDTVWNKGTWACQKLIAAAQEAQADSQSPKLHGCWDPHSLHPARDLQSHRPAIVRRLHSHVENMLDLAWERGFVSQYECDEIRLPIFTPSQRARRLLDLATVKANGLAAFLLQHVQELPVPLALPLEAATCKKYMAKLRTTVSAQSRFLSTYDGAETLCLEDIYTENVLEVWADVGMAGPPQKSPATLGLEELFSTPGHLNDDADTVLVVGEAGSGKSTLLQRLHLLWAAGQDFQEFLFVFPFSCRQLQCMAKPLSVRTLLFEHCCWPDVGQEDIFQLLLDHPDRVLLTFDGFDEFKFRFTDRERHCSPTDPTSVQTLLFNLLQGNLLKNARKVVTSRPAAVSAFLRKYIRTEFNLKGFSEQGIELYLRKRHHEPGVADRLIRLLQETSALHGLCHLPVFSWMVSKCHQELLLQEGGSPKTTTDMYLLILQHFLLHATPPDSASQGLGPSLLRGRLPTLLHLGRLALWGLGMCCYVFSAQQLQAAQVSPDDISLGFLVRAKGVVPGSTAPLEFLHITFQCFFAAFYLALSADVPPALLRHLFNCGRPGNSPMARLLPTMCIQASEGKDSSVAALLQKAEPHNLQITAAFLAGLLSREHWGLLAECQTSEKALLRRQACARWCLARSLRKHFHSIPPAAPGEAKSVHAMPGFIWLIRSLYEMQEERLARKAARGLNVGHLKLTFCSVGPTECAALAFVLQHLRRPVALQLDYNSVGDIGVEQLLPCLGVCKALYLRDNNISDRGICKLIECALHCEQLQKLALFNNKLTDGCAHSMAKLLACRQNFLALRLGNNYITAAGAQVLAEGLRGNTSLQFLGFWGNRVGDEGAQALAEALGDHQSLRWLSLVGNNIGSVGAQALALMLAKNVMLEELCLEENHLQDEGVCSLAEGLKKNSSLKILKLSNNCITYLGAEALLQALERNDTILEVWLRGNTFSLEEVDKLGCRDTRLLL
Toll-like receptor 3 (Homo sapiens), sequence (O15455 whole entry): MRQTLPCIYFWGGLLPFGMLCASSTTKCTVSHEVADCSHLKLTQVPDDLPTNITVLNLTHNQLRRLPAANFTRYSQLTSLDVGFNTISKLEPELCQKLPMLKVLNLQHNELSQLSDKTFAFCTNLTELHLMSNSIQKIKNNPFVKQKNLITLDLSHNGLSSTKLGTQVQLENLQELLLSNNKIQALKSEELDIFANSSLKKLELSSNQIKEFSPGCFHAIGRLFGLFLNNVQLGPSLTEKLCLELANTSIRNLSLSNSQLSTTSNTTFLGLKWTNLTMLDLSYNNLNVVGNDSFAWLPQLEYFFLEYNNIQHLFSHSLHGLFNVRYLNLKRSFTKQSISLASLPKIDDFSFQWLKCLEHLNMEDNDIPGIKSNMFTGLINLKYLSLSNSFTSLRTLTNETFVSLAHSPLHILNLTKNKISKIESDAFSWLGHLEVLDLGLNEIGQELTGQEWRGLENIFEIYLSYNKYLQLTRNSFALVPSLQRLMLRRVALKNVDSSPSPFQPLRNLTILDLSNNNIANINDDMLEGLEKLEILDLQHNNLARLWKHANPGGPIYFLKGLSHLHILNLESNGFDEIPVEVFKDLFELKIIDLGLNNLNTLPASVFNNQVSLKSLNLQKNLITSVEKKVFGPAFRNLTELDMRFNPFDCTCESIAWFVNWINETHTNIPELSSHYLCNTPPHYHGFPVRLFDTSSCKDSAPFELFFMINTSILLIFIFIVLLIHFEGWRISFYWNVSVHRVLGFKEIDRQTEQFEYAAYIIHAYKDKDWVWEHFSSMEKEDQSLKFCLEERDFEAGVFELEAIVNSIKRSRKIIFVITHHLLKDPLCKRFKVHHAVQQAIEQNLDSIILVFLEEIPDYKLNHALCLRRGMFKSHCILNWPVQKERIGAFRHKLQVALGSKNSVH
Toll-like receptor 5 (Homo sapiens), sequence (O60602 whole entry): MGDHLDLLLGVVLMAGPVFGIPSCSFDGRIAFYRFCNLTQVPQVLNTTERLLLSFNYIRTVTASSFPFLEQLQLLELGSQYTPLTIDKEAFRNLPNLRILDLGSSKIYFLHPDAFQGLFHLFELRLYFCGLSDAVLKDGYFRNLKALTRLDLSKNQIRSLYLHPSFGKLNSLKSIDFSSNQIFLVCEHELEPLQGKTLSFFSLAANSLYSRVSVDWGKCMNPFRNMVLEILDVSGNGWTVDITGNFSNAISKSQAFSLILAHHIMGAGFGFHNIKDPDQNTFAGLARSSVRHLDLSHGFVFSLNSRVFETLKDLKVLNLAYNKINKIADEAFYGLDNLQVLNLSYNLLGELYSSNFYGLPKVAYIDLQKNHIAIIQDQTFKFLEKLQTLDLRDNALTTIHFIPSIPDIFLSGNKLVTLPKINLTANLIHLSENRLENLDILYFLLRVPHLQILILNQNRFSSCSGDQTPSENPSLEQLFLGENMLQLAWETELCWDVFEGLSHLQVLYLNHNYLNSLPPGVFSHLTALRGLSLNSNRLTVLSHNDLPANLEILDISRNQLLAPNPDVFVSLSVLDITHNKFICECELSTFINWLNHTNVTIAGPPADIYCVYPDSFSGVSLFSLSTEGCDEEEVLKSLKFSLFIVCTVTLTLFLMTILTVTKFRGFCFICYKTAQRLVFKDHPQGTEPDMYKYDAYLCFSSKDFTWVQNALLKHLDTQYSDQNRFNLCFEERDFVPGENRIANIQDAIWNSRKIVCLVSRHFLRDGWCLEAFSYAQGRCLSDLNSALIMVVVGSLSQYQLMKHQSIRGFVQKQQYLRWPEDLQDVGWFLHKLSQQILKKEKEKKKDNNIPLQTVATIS
Toll-like receptor 2 (Homo sapiens), sequence (O60603 whole entry): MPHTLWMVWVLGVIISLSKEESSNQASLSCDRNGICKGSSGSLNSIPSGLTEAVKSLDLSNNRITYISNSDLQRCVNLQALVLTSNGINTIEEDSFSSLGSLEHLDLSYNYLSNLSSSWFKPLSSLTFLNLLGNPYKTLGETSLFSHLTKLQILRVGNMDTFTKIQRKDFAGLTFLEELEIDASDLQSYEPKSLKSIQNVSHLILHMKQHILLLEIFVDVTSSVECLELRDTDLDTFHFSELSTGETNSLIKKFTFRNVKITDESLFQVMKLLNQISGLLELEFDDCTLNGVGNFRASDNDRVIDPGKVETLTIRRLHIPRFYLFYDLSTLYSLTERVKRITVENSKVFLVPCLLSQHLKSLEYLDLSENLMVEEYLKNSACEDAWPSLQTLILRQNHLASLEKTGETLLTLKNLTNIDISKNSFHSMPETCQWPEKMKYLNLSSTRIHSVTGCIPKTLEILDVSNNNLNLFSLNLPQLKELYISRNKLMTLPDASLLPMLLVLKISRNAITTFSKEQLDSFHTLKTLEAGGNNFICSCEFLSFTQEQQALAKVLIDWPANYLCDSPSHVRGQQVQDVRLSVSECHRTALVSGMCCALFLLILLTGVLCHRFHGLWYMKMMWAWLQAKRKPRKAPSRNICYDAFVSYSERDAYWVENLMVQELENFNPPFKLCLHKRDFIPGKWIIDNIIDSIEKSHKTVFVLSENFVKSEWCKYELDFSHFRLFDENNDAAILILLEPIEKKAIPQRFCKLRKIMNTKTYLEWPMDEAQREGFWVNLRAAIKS
Toll-like receptor 4 (Homo sapiens), sequence (O00206 whole entry): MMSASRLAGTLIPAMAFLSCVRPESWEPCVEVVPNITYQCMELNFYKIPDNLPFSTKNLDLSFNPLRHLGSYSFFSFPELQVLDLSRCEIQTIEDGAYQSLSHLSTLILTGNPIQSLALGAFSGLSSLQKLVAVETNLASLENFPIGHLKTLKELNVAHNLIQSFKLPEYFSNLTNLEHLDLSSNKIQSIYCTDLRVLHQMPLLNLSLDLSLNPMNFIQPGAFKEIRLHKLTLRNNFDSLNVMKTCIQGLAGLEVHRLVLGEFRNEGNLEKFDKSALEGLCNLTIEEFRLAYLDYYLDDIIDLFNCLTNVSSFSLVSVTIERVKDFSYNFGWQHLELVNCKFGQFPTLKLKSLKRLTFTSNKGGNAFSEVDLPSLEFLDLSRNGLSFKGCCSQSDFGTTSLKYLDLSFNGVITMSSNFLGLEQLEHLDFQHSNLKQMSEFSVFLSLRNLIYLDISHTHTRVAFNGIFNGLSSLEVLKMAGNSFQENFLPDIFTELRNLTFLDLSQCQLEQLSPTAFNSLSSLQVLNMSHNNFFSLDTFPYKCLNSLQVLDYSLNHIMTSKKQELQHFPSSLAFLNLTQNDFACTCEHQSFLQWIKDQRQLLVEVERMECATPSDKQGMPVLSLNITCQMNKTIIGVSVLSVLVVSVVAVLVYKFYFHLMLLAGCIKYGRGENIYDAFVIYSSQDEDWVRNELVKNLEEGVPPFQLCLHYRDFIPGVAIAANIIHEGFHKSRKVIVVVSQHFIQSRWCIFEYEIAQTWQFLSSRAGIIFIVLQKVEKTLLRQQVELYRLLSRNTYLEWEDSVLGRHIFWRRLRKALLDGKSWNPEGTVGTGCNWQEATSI

In the case of `CCCCCn1c(N)nc2c(Cc3ccccc3)cccc21`, the EC50 entry in experiment [1] is “Not Active”. Moreover, the outcome in experiment [2], in experiment [3], in experiment [4], in experiment [5], in experiment [6] and in experiment [7] was inactive.

In the case of `NCc1cccc(Cn2c(N)nc3ccccc32)c1`, in experiment [1], the EC50 result was “Not Active”. Moreover, the outcome in experiment [2], in experiment [3], in experiment [4], in experiment [5], in experiment [6] and in experiment [7] was inactive.

With `CCCCCn1c(N)nc2cnccc21`, the EC50 result in experiment [1] is “Not Active”. The outcome in experiment [2], in experiment [3], in experiment [4], in experiment [5], in experiment [6] and in experiment [7] was inactive.

`CCCCCn1c(N)nc2cccnc21`: in experiment [1], the EC50 entry is “Not Active”. Besides, the outcome in experiment [2], in experiment [3], in experiment [4], in experiment [5], in experiment [6] and in experiment [7] was inactive.

Take `CCCCC1(O)C(N)=Nc2ccccc21` (stereo not given): the EC50 result in experiment [1] is on record as “Not Active”. Besides, the result in experiment [2], in experiment [3], in experiment [4], in experiment [5], in experiment [6] and in experiment [7] was inactive.
